# Columns and labels:
# [1] = target: Neuraminidase (Influenza A virus (A/Puerto Rico/8/1934(H1N1)), UniProt P03468); assay: Inhibition of Influenza Virus A/PR/8/34 neuraminidase chemiluminescence-based enzyme inhibition assay
# In short: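 Chemiluminescent NA assay using NA-Star 1,2-dioxetane sialic acid substrate. Virus culture supernatant was serially 2-fold diluted in NA-Star buffer, and the dilution giving 40:1 signal-to-noise was used. Compound was preincubated with virus for 20 min at 37 C, then substrate (1:500) was added for 30 min at room temperature. Mean of six untreated virus controls set to 100%. IC50 from n = 3 assays, triplicate wells.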
# Neuraminidase [2] = target: T1, Neuraminidase (Influenza A virus, UniProt B4URF0); assay: Inhibition of Influenza Virus A/Horneburg/IDT7489/08 (H1N1) neuraminidase
# In short: (§1)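 Swine H1N1 isolate NA measured by NA-Star chemiluminescence. The virus supernatant dilution giving 40:1 signal-to-noise was incubated with compound for 20 min at 37 C, then dioxetane sialic acid substrate (1:500) was added for 30 min at room temperature. Six untreated virus controls set to 100%. IC50 from n ≥ 4 assays, triplicate wells.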
# Neuraminidase [3] = target: T1, Neuraminidase; assay: Inhibition of Influenza Virus A/Brest/IDT7490/08 (H1N1) neuraminidase; in short: as §1
# Neuraminidase [4] = target: T1, Neuraminidase; assay: Inhibition of Influenza Virus A/Belzig/2/01 (H1N1) neuraminidase; parameters: species or system Influenza A virus (A/swine/Belzig/2/2001(H1N1))
# In short: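 Swine H1N1 NA assayed by NA-Star chemiluminescence. Compound was mixed with the diluted virus supernatant (dilution giving 40:1 signal-to-noise) for 20 min at 37 C, then substrate (1:500) was added for 30 min at room temperature. Activity relative to six untreated virus controls; IC50 from one assay, each concentration in triplicate.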
# Neuraminidase [5] = target: T1, Neuraminidase; assay: Inhibition of Influenza Virus A/Potsdam/15/81 (H1N1) neuraminidase
# [6] = Cytotoxicity against MDCK cells; assay type: cell-based, Canis lupus familiaris; conditions: dog
# In short: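 Confluent 3-day-old MDCK monolayers in EMEM with 10% FBS were exposed to serial 2-fold dilutions (triplicate) for 72 h at 37 °C, 5% CO2. Cells were fixed and stained with crystal violet-formalin, dye was extracted, and OD was read at 550/630 nm. Viability is given relative to six mock-treated controls. CC50 comes from the mean dose-response curve of two independent assays.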
# Influenza A virus = assay: Antiviral activity against Influenza A virus (A/Puerto Rico/8/34(H1N1)) in MDCK cells assessed as reduction in plaque number by plaque reduction assay; conditions: A/Puerto Rico/8/1934(H1N1)
# T1 sequence (B4URF0 whole entry): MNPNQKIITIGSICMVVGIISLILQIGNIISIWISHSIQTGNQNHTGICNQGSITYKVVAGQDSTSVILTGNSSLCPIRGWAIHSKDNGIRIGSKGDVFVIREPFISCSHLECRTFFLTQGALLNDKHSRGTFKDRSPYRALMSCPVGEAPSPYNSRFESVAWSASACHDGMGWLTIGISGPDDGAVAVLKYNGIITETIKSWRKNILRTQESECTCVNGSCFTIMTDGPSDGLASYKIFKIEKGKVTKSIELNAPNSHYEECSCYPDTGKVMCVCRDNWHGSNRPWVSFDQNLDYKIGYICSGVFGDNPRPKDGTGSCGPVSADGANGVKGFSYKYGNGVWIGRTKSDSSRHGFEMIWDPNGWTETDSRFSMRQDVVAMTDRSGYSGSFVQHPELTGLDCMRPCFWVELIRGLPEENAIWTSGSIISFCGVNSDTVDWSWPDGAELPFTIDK
# Sequence of Neuraminidase (Influenza A virus (A/Puerto Rico/8/1934(H1N1)), UniProt P03468) (P03468 whole entry): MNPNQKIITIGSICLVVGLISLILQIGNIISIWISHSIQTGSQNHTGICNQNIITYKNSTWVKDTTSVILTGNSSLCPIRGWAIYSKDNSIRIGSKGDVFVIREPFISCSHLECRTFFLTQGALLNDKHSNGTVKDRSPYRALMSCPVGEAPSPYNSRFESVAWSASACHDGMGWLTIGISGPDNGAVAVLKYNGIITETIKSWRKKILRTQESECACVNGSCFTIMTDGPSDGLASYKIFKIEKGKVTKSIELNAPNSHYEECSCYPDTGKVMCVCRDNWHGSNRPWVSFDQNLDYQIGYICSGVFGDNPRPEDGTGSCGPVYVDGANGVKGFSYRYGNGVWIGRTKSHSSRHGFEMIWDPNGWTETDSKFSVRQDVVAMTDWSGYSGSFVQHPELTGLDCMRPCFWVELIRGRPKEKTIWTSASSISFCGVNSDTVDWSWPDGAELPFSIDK
SMILES,IC50 [1],further results
O[C@@H](CC/C=C/c1ccccc1)CCc1ccccc1,4.13 µM,
O=C(/C=C(O)\C=C\c1ccccc1)CCc1ccccc1,4.67 µM,
O=C(/C=C/C=C/c1ccccc1)CCc1ccccc1,6.1 µM,
CC(C)=CCC/C(C)=C/CC/C(C)=C/CO [FARNESOL],81.4 µM,
O[C@@H](CCc1ccccc1)C[C@H](O)/C=C/c1ccccc1,29.8 µM,
O=C(CCc1ccccc1)C[C@@H]1C[C@@H](c2ccccc2)c2c(cc(/C=C/c3ccccc3)oc2=O)O1 [KATSUMADAIN A],1.05 µM,IC50 (Neuraminidase [2]): 0.00111 µM; IC50 (Neuraminidase [3]): 0.00164 µM; IC50 (Neuraminidase [4]): 0.00059 µM; IC50 (Neuraminidase [5]): 0.00073 µM; CC50 [6]: 66.9 µM; IC50 (Influenza A virus): 11.8 µM

# Reference: ChEMBL document CHEMBL1154750 (J Med Chem, 2010)
